From article PMC4258449 (Nitric oxide : biology and chemistry / official journal of …, 2014)
Where two headings read alike, the source gives them in different places. Each block holds one molecule with its values, some of them ahead of it.

How the values were obtained:
[1] = physiological conditions; cited from earlier work
[2] = tested on: MDA-MB-231 and MCF-7 cells; conditions: cited from earlier work
[3] = type: physicochemical; conditions: for half-life: assay buffer: 50 µM DTPA in phosphate-buffered saline; for k (decomposition rate constant): pH 7.4, 37 °C, assay buffer
[4] = tested on: MCF-7 cells; assay: Clonogenic cell viability assay; type: cell-based, human; conditions: MCF-7, 0.5–20 mM, 24 h treatment
How it was run: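 MCF-7 cells in RPMI 1640 with 10% FBS and penicillin/streptomycin at 37 °C, 5% CO2, were seeded at 400,000 per 60-mm dish and grown 48 h. They were exposed in growth medium for 24 h, PBS-washed twice, trypsinized, counted and replated at 100, 1,000 or 10,000 per plate in triplicate. Colonies were crystal-violet stained after 10–12 d and counted. Experiments were repeated at least twice; mean ± SD.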

[5] = tested on: MDA-MB-231 breast cancer cells; assay: Intracellular HNO/NO release with DAF-FM-2DA; type: cell-based, human; conditions: 10 µM donor, MDA-MB-231 cells loaded with 10 µM DAF-FM-2DA, 37 °C
How it was run: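 They then received 10 µM donor, given as ionic diazeniumdiolates in 10 mM NaOH or the ester-protected form in ethanol (<0.1%). The rise in fluorescence (ex 485/em 535 nm) was followed over time at 37 °C. n = 2, six replicates per plate; mean ± SD.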

[6] = tested on: MCF-7 or MDA-MB-231 cells; assay: MTT viability assay; type: cell-based, human; conditions: read-out: IC50 (cytotoxicity), 48 h, 10–100 µM
How it was run: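 Breast cancer cells were seeded at 8,000–10,000 per well and grown overnight. They were treated 48 h with test compound (10–100 µM) or ethanol vehicle (<0.1% v/v). MTT (5 mg/mL solution) was added for 1 h at 37 °C, medium was removed, formazan was dissolved in DMSO, and absorbance was read at 550 nm. Growth inhibition was expressed as % of matching control; n ≥ 3, mean ± SD.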

[7] = guinea pig, pH 7.4
[8] = tested on: MDA-MB-231 cells; assay: MTT viability assay, 5 combined with tamoxifen; type: cell-based, human

SMILES: [Na+].[Na+].[O-][N+]([O-])=NO [Angeli’s salt, sodium trioxodinitrate]
half-life [1]: ~ 2 min | concentration range inhibiting proliferation [2]: millimolar range

half-life ([3]; pH 7.4): 3.6 ± 0.08 min | k (decomposition rate constant) [3]: 3.2 ± 0.07 × 10^−3 s^−1
SMILES: [Na+].[O-]N=[N+]([O-])NC1CCCC1 [Compound 1, Sodium 1-(N-cyclopentylamino)diazen-1-ium-1,2-diolate]
cytotoxicity (clonogenic assay) [4]: lowest cytotoxicity

half-life ([3]; pH 7.4): 6.1 ± 0.02 min
SMILES: [Na+].[O-]N=[N+]([O-])NC1CCCCC1 [Compound 2, Sodium 1-(N-cyclohexylamino)diazen-1-ium-1,2-diolate]

half-life ([3]; pH 7.4): 5.9 ± 0.04 min
SMILES: [Na+].[O-]N=[N+]([O-])NC1CCCCCC1 [Compound 3, Sodium 1-(N-cycloheptylamino)diazen-1-ium-1,2-diolate]

half-life ([3]; pH 7.4): 5.4 ± 0.07 min | k (decomposition rate constant) [3]: 2.1 ± 0.02 × 10^−3 s^−1
SMILES: [Na+].[O-]N=[N+]([O-])NC1CCCCCCC1 [Compound 4, Sodium 1-(N-cyclooctylamino)diazen-1-ium-1,2-diolate]

SMILES: CC(=O)OCON=[N+]([O-])NC1CCCC1 [Compound 5, O^2-(Acetoxymethyl) 1-(cyclopentylamino)diazen-1-ium-1,2-diolate]
decomposition rate constant at pH 9 ([3]; absence of serum, pH 9): 5.0 × 10^−3 s^−1 | half-life of decomposition ([3]; pH 7.4): 21 min | DAF-FM fluorescence signal relative to the four ionic compounds [5]: ~ 3 fold | IC50 [6]: ~100 µM | half-life of decomposition in the presence of serum esterases [7]: 5.8 min | viability ([8]; 5 at 75 µM, 48 h, MB-231 cells): 75 ± 6%

SMILES: CC(C)N[N+]([O-])=N[O-].[Na+] [IPA/NO, sodium 1-(N-isopropylamino)diazen-1-ium-1,2-diolate]
half-life [1]: 6.7 min

SMILES: CC/C(=C(\c1ccccc1)c1ccc(OCCN(C)C)cc1)c1ccccc1 [tamoxifen, Tamoxifen, reference compound]
viability at 10 µM ([8]; Homo sapiens, MDA-MB-231, 48 h): 76 ± 13%
